According to ChEMBL document CHEMBL4414651, “Discovery and Optimization of Salicylic Acid-Derived Sulfonamide Inhibitors of the WD Repeat-Containing Protein 5-MYC Protein-Protein Interaction” (J Med Chem, 2019):
Calls of active or inactive are those of the source. No cut-off for these calls is given here.

Legend:
[1] = molecular target: T1, WD repeat-containing protein 5 (Homo sapiens, UniProt P61964); assay: Binding affinity to N-terminal FLAG-tagged human full-length WDR5 expressed in HEK293T cells harboring human C-terminal HA-tagged c-MYC assessed as disruption of WDR5-c-MYC protein-protein interaction at 50 uM by SDS-PAGE based immunoblot assay; format: cell-based
[2] = Solubility of the compound; format: physicochemical
Procedure, shortened: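 Kinetic solubility, measured by an outside contract lab using a standard commercial assay format.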

[3] = molecular target: T1, WD repeat-containing protein 5; assay: Binding affinity to N-terminal FLAG-tagged human full-length WDR5 […] assessed as change in melting temperature at 10 uM by differential scanning fluorimetry
Procedure, shortened: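 Thermal shift (differential scanning fluorimetry) on WDR5, with compounds at 10 μM. Samples were run in triplicate, and ΔTm is the average melting-temperature shift read by fluorescence.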

[4] = molecular target: T1, WD repeat-containing protein 5; assay: Binding affinity to N-terminal FLAG-tagged human full-length WDR5 expressed in HEK293T cells harboring human C-terminal HA-tagged c-MYC assessed as disruption of WDR5-RBBP5 protein-protein interaction at 50 uM by SDS-PAGE based immunoblot assay; format: cell-based
Procedure, shortened: (§1)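 HEK293 cells expressing FLAG-WDR5 and c-MYC-HA were kept in DMEM with 10% FBS, hygromycin B 50 μg/mL and puromycin 100 ng/mL. Lysates in Tris pH 8.0/NaCl/EDTA/1% Triton buffer were treated with compound at 50 μM or 6.25–50 μM. α-FLAG magnetic M2 beads, 2 h at 4 °C, then SDS-PAGE and α-RBBP5 immunoblot. Quantified against vehicle; at least two independent repeats.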

[5] = molecular target: T1, WD repeat-containing protein 5
[6] = Protein binding in plasma (unknown origin) assessed as unbound fraction; format: ADME, cell-free
[7] = molecular target: T1, WD repeat-containing protein 5; assay: Binding affinity to N-terminal FLAG-tagged human full-length WDR5 expressed in HEK293T cells harboring human C-terminal HA-tagged c-MYC assessed as disruption of WDR5-RBBP5 protein-protein interaction by SDS-PAGE based immunoblot assay; format: cell-based; procedure, shortened: as §1
[8] = molecular target: T1, WD repeat-containing protein 5; assay: Binding affinity to WDR5 (unknown origin) assessed as inhibition of WDR5-MLL1 protein-protein interaction by TR-FRET assay
[9] = Apparent permeability from apical to basolateral side in MDCK cells; format: ADME, cell-based, Canis lupus familiaris; settings: dog
[10] = molecular target: T1, WD repeat-containing protein 5; assay: Binding affinity to N-terminal FLAG-tagged human full-length WDR5 expressed in HEK293T cells harboring human C-terminal HA-tagged c-MYC assessed as disruption of WDR5-c-MYC protein-protein interaction by SDS-PAGE based immunoblot assay; format: cell-based
[11] = species on record: Homo sapiens; assay: Inhibition of human MLL1/WDR5/RBBP5/ASH2L/DPY30 complex assessed as reduction in histone methyl-transferase activity using H3-peptide as substrate
[12] = Apparent permeability from basolateral to apical side in MDCK cells; format: ADME, cell-based, Canis lupus familiaris; settings: dog

Structure (SMILES) | Activity [1] | solubility [2] | ΔTm [3] | Activity [4] | Kd [5] | Fu [6] | Activity [7] | inhibition [8] | Papp [9] | Activity [10] | inhibition [11] | Papp [12]
N#CC1(c2cc(NS(=O)(=O)c3cc(Br)cc(Cl)c3O)c(O)c(C(=O)O)c2)CCC1 | Active | > 100 µM | 6.68 °C | Active | 30 nM | < 0.0003% | Dose-dependent effect | inactive | 0.33 ×10⁻⁶ cm/s | Dose-dependent effect | Active | –
CNC(=O)c1c(O)c(NS(=O)(=O)c2cc(Br)ccc2O)cc(C2CC2)c1F | – | > 100 µM | – | – | 1420 nM | < 0.0002% | – | – | 12.9 ×10⁻⁶ cm/s | – | Active | 3.4 ×10⁻⁶ cm/s
CNC(=O)c1cc(Cl)cc(NS(=O)(=O)c2cc(Br)ccc2O)c1O | Active | > 100 µM | – | Active | 746 nM | < 0.0004% | – | – | 16.7 ×10⁻⁶ cm/s | – | Active | 14.1 ×10⁻⁶ cm/s
CNC(=O)c1cc(C2(C#N)CCC2)cc(NS(=O)(=O)c2cc(Br)cc(Cl)c2O)c1O | Active | > 100 µM | 5.53 °C | Active | 69 nM | < 0.0006% | Dose-dependent effect | – | 14 ×10⁻⁶ cm/s | Dose-dependent effect | Active | –
